Source: ChEMBL document CHEMBL3856209, “Novel pyrazolopyridine derivatives as potential angiogenesis inhibitors: Synthesis, biological evaluation and transcriptome-based mechanistic analysis” (Eur J Med Chem, 2016)
Active and inactive are the calls of the source. The calls are words filed in the database; no cut-off is given here.

What was measured:
HUVEC [1] = test: Effect on ACACA gene expression in serum-starved HUVEC after 6 hrs by microarray analysis relative to control; assay type: functional, Homo sapiens
In short: (§1)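 Serum-starved confluent HUVEC treated with 2 μM compound or DMSO in 2.5% FBS for 6 h or 24 h; RNA hybridized to Illumina Human-HT12 arrays. Data background-corrected, vst-transformed and rsn-normalized. Differential probes called by moderated paired t-test (limma) at p < 0.05 and log2 fold change >|0.5| vs DMSO.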

HUVEC [2] = test: Effect on ANGPT2 gene expression in serum-starved HUVEC after 6 hrs by microarray analysis relative to control; assay type: functional, Homo sapiens; in short: as §1
HUVEC [3] = test: Effect on ANKRD1 gene expression in serum-starved HUVEC after 6 hrs by microarray analysis relative to control; assay type: functional, Homo sapiens
In short: (§2)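 Confluent serum-starved HUVEC (primary, pooled from 3–5 donors, passage ≤4) treated with 2 μM compound or DMSO vehicle in 2.5% FBS for 6 h or 24 h. Total RNA hybridized to Illumina Human-HT12 arrays, background-corrected, vst-transformed and rsn-normalized. Differential expression versus DMSO by moderated paired t-test (p < 0.05, |log2 fold change| > 0.5).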

HUVEC [4] = test: Effect on BHLHE40 gene expression in serum-starved HUVEC after 6 hrs by microarray analysis relative to control; assay type: functional, Homo sapiens; in short: as §1
HUVEC [5] = test: Effect on CD14 gene expression in serum-starved HUVEC after 6 hrs by microarray analysis relative to control; assay type: functional, Homo sapiens; in short: as §2
HUVEC [6] = test: Effect on CENPW gene expression in serum-starved HUVEC after 6 hrs by microarray analysis relative to control; assay type: functional, Homo sapiens; in short: as §1
HUVEC [7] = test: Effect on FAM198B gene expression in serum-starved HUVEC after 6 hrs by microarray analysis relative to control; assay type: functional, Homo sapiens; in short: as §2
HUVEC [8] = test: Effect on FAM212A gene expression in serum-starved HUVEC after 6 hrs by microarray analysis relative to control; assay type: functional, Homo sapiens; in short: as §2
HUVEC [9] = test: Effect on FTH1P8 gene expression in serum-starved HUVEC after 6 hrs by microarray analysis relative to control; assay type: functional, Homo sapiens
In short: (§3)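 Confluent, serum-starved HUVEC (pooled from 3–5 donors, passage ≤4) treated with 2 μM compound or vehicle with 2.5% FBS for 6 h or 24 h. Total RNA hybridized to Illumina Human-HT12 arrays. Data were background-corrected, vst-transformed and rsn-normalized. Hits called by moderated paired t-test versus DMSO-treated cells, p < 0.05 and log2 fold change >|0.5|.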

HUVEC [10] = test: Effect on GRPEL2 gene expression in serum-starved HUVEC after 6 hrs by microarray analysis relative to control; assay type: functional, Homo sapiens; in short: as §3
HUVEC [11] = test: Effect on HLA-DRB4 gene expression in serum-starved HUVEC after 6 hrs by microarray analysis relative to control; assay type: functional, Homo sapiens; in short: as §3
HUVEC [12] = test: Effect on LMNB2 gene expression in serum-starved HUVEC after 6 hrs by microarray analysis relative to control; assay type: functional, Homo sapiens
In short: (§4)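 Serum-starved confluent HUVEC (pooled from 3–5 donors, passage ≤4) were treated with 2 μM compound or vehicle in 2.5% FBS for 6 h or 24 h, and total RNA was isolated. Hybridization was on Illumina Human-HT12. Data were processed with bgAdjust, vst and rsn normalization. Changes versus DMSO were called by moderated paired t-test at p < 0.05 and |log2 fold change| > 0.5.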

HUVEC [13] = test: Effect on MSMO1 gene expression in serum-starved HUVEC after 6 hrs by microarray analysis relative to control; assay type: functional, Homo sapiens; in short: as §4
HUVEC [14] = test: Effect on OIP5 gene expression in serum-starved HUVEC after 6 hrs by microarray analysis relative to control; assay type: functional, Homo sapiens
HUVEC [15] = test: Effect on RACGAP1 gene expression in serum-starved HUVEC after 6 hrs by microarray analysis relative to control; assay type: functional, Homo sapiens
HUVEC [16] = test: Effect on RNU1-1 gene expression in serum-starved HUVEC after 6 hrs by microarray analysis relative to control; assay type: functional, Homo sapiens
HUVEC [17] = test: Effect on UACA gene expression in serum-starved HUVEC after 6 hrs by microarray analysis relative to control; assay type: functional, Homo sapiens
HUVEC [18] = test: Effect on AIF1 gene expression in serum-starved HUVEC after 24 hrs by microarray analysis relative to control; assay type: functional, Homo sapiens; in short: as §1
HUVEC [19] = test: Effect on COL4A3BP gene expression in serum-starved HUVEC after 24 hrs by microarray analysis relative to control; assay type: functional, Homo sapiens; in short: as §2
HUVEC [20] = test: Effect on DKK1 gene expression in serum-starved HUVEC after 24 hrs by microarray analysis relative to control; assay type: functional, Homo sapiens; in short: as §2
HUVEC [21] = test: Effect on LIPG gene expression in serum-starved HUVEC after 24 hrs by microarray analysis relative to control; assay type: functional, Homo sapiens
HUVEC [22] = test: Effect on LPIN1 gene expression in serum-starved HUVEC after 24 hrs by microarray analysis relative to control; assay type: functional, Homo sapiens
HUVEC [23] = test: Effect on PODXL gene expression in serum-starved HUVEC after 24 hrs by microarray analysis relative to control; assay type: functional, Homo sapiens; in short: as §4
HUVEC [24] = test: Effect on SCD gene expression in serum-starved HUVEC after 24 hrs by microarray analysis relative to control; assay type: functional, Homo sapiens
HUVEC [25] = test: Effect on SULT1C4 gene expression in serum-starved HUVEC after 24 hrs by microarray analysis relative to control; assay type: functional, Homo sapiens
HUVEC [26] = test: Effect on TM7SF2 gene expression in serum-starved HUVEC after 24 hrs by microarray analysis relative to control; assay type: functional, Homo sapiens
HUVEC [27] = test: Effect on TUBB2B gene expression in serum-starved HUVEC after 24 hrs by microarray analysis relative to control; assay type: functional, Homo sapiens
[28] = Upregulation of INSIG1 gene expression in serum-starved HUVEC at 2 uM after 24 hrs by qRT-PCR analysis; assay type: functional, cell-based; details: Homo sapiens
[29] = Downregulation of UBE2C gene expression in serum-starved HUVEC at 2 uM after 24 hrs by qRT-PCR analysis; assay type: functional, cell-based; details: Homo sapiens
In short: (§5)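 Serum-starved confluent HUVEC treated with 2 μM compound or vehicle in 2.5% FBS for 24 h. Total RNA isolated and qRT-PCR run in triplicate (95 °C 5 min; 40 cycles of 95 °C 5 s, 58 °C 20 s, 72 °C 5 s), normalized to RPS18S. Fold change vs control, n = 3.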

[30] = Downregulation of CDC20 gene expression in serum-starved HUVEC at 2 uM after 24 hrs by qRT-PCR analysis; assay type: functional, cell-based; details: Homo sapiens; in short: as §5
HUVEC [31] = test: Effect on HINT3 gene expression in serum-starved HUVEC after 24 hrs by microarray analysis relative to control; assay type: functional, Homo sapiens; in short: as §3
HUVEC [32] = test: Effect on GANAB gene expression in serum-starved HUVEC after 24 hrs by microarray analysis relative to control; assay type: functional, Homo sapiens; in short: as §3
HUVEC [33] = test: Effect on RNA18S5 gene expression in serum-starved HUVEC after 24 hrs by microarray analysis relative to control; assay type: functional, Homo sapiens
HUVEC [34] = test: Effect on SND1-IT1 gene expression in serum-starved HUVEC after 6 hrs by microarray analysis relative to control; assay type: functional, Homo sapiens
HUVEC [35] = test: Effect on TAOK1 gene expression in serum-starved HUVEC after 24 hrs by microarray analysis relative to control; assay type: functional, Homo sapiens
HUVEC [36] = test: Effect on BIRC5 gene expression in serum-starved HUVEC after 6 hrs by microarray analysis relative to control; assay type: functional, Homo sapiens; in short: as §1
HUVEC [37] = test: Effect on ELMOD1 gene expression in serum-starved HUVEC after 24 hrs by microarray analysis relative to control; assay type: functional, Homo sapiens; in short: as §3
HUVEC [38] = test: Effect on FILIP1L gene expression in serum-starved HUVEC after 6 hrs by microarray analysis relative to control; assay type: functional, Homo sapiens; in short: as §3

In the case of `COc1ccc(Cn2nc(-c3ccccc3)c3cc(Nc4ccc(N5CCN(C)CC5)cc4)nc(N4CCN(C)CC4)c32)cc1`, the “fold change (FC)” value (HUVEC [1]) is reported as 0.1305, the “fold change (FC)” value (HUVEC [2]) is reported as 0.2528 and the “fold change (FC)” value (HUVEC [3]) is reported as -0.5735. For the same molecule, the “fold change (FC)” value (HUVEC [4]) was 0.7182, the “fold change (FC)” value (HUVEC [5]) was 1.7643 and the log2FC (HUVEC [6]) was -0.2667. For the same molecule, the “fold change (FC)” value (HUVEC [7]) was 0.7445, the “fold change (FC)” value (HUVEC [8]) was 0.129 and the “fold change (FC)” value (HUVEC [9]) was 0.2063. The “fold change (FC)” value (HUVEC [10]) was 0.2207, the “fold change (FC)” value (HUVEC [11]) was 0.3506 and the “fold change (FC)” value (HUVEC [12]) was 0.1414. For the same molecule, the “fold change (FC)” value (HUVEC [13]) was 0.7741, the “fold change (FC)” value (HUVEC [14]) was -0.4214 and the log2FC (HUVEC [15]) was -0.171. For the same molecule, the “fold change (FC)” value (HUVEC [16]) was -0.6255, the “fold change (FC)” value (HUVEC [17]) was 0.2427 and the log2FC (HUVEC [18]) was -0.7905. The “fold change (FC)” value (HUVEC [19]) was -0.1456, the “fold change (FC)” value (HUVEC [20]) was -0.6899 and the log2FC (HUVEC [21]) was 1.1948. For the same molecule, the log2FC (HUVEC [22]) was 0.8618, the log2FC (HUVEC [23]) was 0.6696 and the log2FC (HUVEC [24]) was 1.4341. For the same molecule, the log2FC (HUVEC [25]) was 0.5208, the log2FC (HUVEC [26]) was 1.5761 and the log2FC (HUVEC [27]) was 0.8576. For the same molecule, the Activity [28] was “Active”, the Activity [29] was “Active” and the Activity [30] was “Active”.
Work on `COc1ccc(Cn2nc(-c3ccccc3)c3cc(Nc4ccc(N5CCN(C)CC5)cc4)nc(N4CCNCC4)c32)cc1` yielded a log2FC (HUVEC [31]) of 0.6699, a log2FC (HUVEC [32]) of -0.5222 and a log2FC (HUVEC [33]) of 0.5309. The log2FC (HUVEC [34]) was -0.0103 and the log2FC (HUVEC [35]) was 0.6142.
For `COc1ccc(Cn2nc(-c3ccccc3)c3cc(Cl)nc(N4CCNCC4)c32)cc1`, the “fold change (FC)” value (HUVEC [36]) was 0.0293, the log2FC (HUVEC [37]) was -0.514 and the log2FC (HUVEC [38]) was 0.5185.
